Key:
[1] = species on record: Gallus gallus; test: Antiangiogenic activity in chicken embryo chorioallantoic membrane model assessed as inhibition of FGF-induced angiogenesis at 1 uM treated 1 hr after FGF challenge measured after 48 hrs relative to control; format: functional, tissue-based
In short: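 Live chick chorioallantoic membrane was exposed to FGF with or without test agent, with PBS as a control. New vessel formation was scored as branch points and reported as mean ± SEM, n = 8. Percent inhibition was calculated against the FGF control.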

[2] = species on record: Mus musculus; test: Antiangiogenic activity in […] mouse assessed as inhibition of FGF-induced angiogenesis at 10 ug/Matrigel plug measured after 15 days of Matrigel injection using […] reagent staining by ELISA; format: functional; settings: in the assay text read “after 14 days” for “after 15 days”
In short: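 Mice housed 4 per cage at 20–24 °C, 60–70% humidity, 12 h light/dark, food and water ad libitum, with 5 days' acclimation. Matrigel thawed overnight at 4 °C, kept on ice, injected subcutaneously with FGF. Dissected plugs were stripped of peritoneum, homogenized in ddH₂O for 5–10 min, and spun at 4000 rpm for 10 min. Supernatant was mixed with Drabkin's reagent for 15–30 min at room temperature for hemoglobin measurement.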

[3] = Dissociation constant, pKa of the compound; format: physicochemical

Row | pKa [3] | Structure (SMILES) | inhibition [1] [%] | inhibition (INH) [2] [%]
1 | – | O=C(Cc1cc(I)c(Oc2cc(I)c(OCC3CO3)c(I)c2)c(I)c1)OCC1CO1 (configuration not stated) | 31 | 100
2 | – | CC(C)(C)OC(=O)Cc1cc(I)c(Oc2cc(I)c(O)c(I)c2)c(I)c1 | 88 | 95
3 | – | CC(C)[Si](OC(=O)Cc1cc(I)c(Oc2cc(I)c(O)c(I)c2)c(I)c1)(C(C)C)C(C)C | 75 | 104
4 | – | O=C(O)Cc1cc(I)c(Oc2cc(I)c(OCC3CO3)c(I)c2)c(I)c1 (configuration not stated) | 62 | 100
5 | – | O=C(Cc1cc(I)c(Oc2cc(I)c(OCC3CO3)c(I)c2)c(I)c1)N1CCCCC1 (configuration not stated) | 44 | 80
6 | 4.3 | O=C(O)Cc1cc(I)c(Oc2cc(I)c(O)c(I)c2)c(I)c1 [TETRAC] | 85 | 90
7 | – | O=C(Cc1cc(I)c(Oc2cc(I)c(O)c(I)c2)c(I)c1)N1CCCCC1 | 15 | 104
8 | – | CC(C)[Si](OC(=O)Cc1cc(I)c(Oc2cc(I)c(OCC3CO3)c(I)c2)c(I)c1)(C(C)C)C(C)C (configuration not stated) | 96 | 100

Reference: ChEMBL document CHEMBL1158426, “Semisynthesis and pharmacological activities of Tetrac analogs: angiogenesis modulators” (Bioorg Med Chem Lett, 2009)
